# High-throughput results deposited in PubChem BioAssay by several laboratories.
# CSN inh: CSN deneddylation inhibition | Purified CSN, SCF-Nedd8-OG deneddylation, fluorescence polarization | actives 0.38% (n = 360,000) | Q92905 | inhibition, % at 12.5 µM | AID 651999;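 active = pattern-corrected inhibition above about 35%, with an unprinted fluorescence ratio check between 0.5 and 1.5, limit read from the data, passing the limit was not always enough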;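 also: 0% = enzyme with substrate and 100% = substrate without enzyme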
# Target sequence (Q92905 whole entry, looked up, one chain of several): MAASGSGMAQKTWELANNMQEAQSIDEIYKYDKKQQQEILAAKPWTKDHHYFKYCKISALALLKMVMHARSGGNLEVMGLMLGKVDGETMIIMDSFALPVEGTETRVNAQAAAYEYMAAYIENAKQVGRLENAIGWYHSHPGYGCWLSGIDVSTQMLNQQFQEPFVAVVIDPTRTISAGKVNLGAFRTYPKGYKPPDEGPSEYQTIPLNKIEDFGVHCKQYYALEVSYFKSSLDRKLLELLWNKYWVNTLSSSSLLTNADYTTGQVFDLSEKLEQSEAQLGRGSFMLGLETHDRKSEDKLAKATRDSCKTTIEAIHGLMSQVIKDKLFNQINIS
#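 Test system: Human Csn5 produced in HEK293T cells | Compound: 12.5 µM single point | Times: 90 min, room temperature | Signal: Fluorescence polarization readout | Read-out basis: % inhibition of substrate cleavage by Csn5 | Controls: no-enzyme wells high, enzyme-with-substrate wells low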
# TPT1 inhibitor: inhibitors of Candida albicans tRNA 2'-phosphotransferase TPT1. AID 1962. recombinant caTPT1, FP RNA substrate dephosphorylation. inhibition, % at 5 µM. actives 0.81% (n = 300,000);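 active = inhibition above the mean of all tested compounds plus 3 SD, set per screening campaign, cut at about 24% in these data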;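 also: plate controls were DMSO alone for no effect and ferristatin control at 100 nM for full effect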
# UBC9 SUMO inh: inhibitors of human SUMOylation (UBC9). inhibition, % at 35 µM. AID 2006. P63279. actives 0.36% (n = 290,000). HTRF SUMOylation assay, SAE1/SAE2 + UBC9, in vitro; in the data active = inhibition above about 50%, passing the limit was not always enough
# SENP1 inh: SENP1 (human) catalytic domain inhibition. actives 0.21% (n = 360,000). Q9P0U3. recombinant SENP1 catalytic domain, CyPet-SUMO1-YPet FRET cleavage. inhibition, % at 10 µM;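 active = inhibition at least 30% at 10 µM, raw YFP signal under a set limit, fluorescence ratio 0.5 to 1.5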;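 also: 0% = enzyme with DMSO and 100% = no enzyme wells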
#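 Test system: recombinant human SENP1 catalytic domain, His6-tagged / Medium: pH 8 Tris buffer with EDTA, NaCl, BME, BSA, NP40, catalase / Also added: SUMO1 FRET substrate flanked by Cypet and Ypet, 25 nM / Times: 50 min reaction at room temperature / Signal: FRET, CFP and YFP emission / Control set: no-enzyme low control and enzyme-plus-DMSO high control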
# HNF4A DNA FP: change in binding of human HNF4 alpha to DNA. P41235. HNF4a-FITC DNA binding, fluorescence polarization, 1 h. activity change, % at 10 µM. actives 0.3% (n = 360,000). AID 1224865; in the data active = activity change above about 30%, passing the limit was not always enough
# Rpn11 inh: Rpn11 (human) deubiquitinase inhibition; calls only at 20 µM; actives 0.59% (n = 360,000); human 26S proteasome, Ub4-pepOG fluorescence polarization; 20S core pre-blocked with epoxomicin;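 active = inhibition at 20 µM, scaled to each plate's controls, above about 33%, limit read from the data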
# Target sequence (O00487 whole entry, looked up): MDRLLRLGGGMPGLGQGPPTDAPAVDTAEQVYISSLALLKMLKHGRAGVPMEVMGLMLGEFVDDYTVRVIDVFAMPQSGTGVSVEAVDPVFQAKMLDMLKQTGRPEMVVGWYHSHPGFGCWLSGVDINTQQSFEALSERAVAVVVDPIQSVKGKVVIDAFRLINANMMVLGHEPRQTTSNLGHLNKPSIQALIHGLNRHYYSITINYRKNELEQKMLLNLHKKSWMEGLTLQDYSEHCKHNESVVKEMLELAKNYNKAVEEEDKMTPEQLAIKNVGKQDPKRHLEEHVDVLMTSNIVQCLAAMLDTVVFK
# SENP1 conf: SENP1 (human) inhibition, single concentration confirmation | shares compounds with SENP1 inh | recombinant SENP1, CyPet-SUMO1-YPet FRET cleavage | inhibition, % at 10 µM | actives 34% (n = 520) | AID 651678; in the data active = inhibition mostly above about 35%, no sharp cut-off; inactive = mostly below about 32%;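 also: 0% = enzyme with DMSO and 100% = no enzyme control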
# SENP1 kinetic: confirmation of human SENP1 SUMO protease inhibitors, kinetic; AID 651690; actives 26% (n = 520); recombinant SENP1, CyPet-SUMO1-YPet FRET kinetic cleavage; shares compounds with SENP1 inh; inhibition, % at 10 µM; in the data active = inhibition mostly above about 32%, no sharp cut-off; inactive = mostly below about 29%;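 also: 0% = DMSO with enzyme and 100% = no enzyme substrate only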
# * marks the source's active call; other numbers are inactive results; i = inactive; x = no result given. This is a sample that favours compounds with a hit; in the whole collection about 1.8% have one here.
SMILES,CSN inh,TPT1 inhibitor,UBC9 SUMO inh,SENP1 inh,HNF4A DNA FP,Rpn11 inh,SENP1 conf,SENP1 kinetic
O=C(Nc1ccccc1)Nc1sccc1-c1nc2ccccc2s1,14.1,12.4,9.6,-81.5,7.5,i,x,x
CCCC(=O)Nc1c(C(=O)OCC)[nH]c2ccccc12,3.2,-2.1,-10.8,1.9,0.9,i,x,x
COc1ccc(-c2cc(C#N)nc(N3CCN(C)CC3)n2)cc1,1.4,-1.1,10.3,-1.4,3.3,i,x,x
O=C(Nc1ccc(F)cc1)C(=O)c1c(O)[nH]c2ccc([N+](=O)[O-])cc12,1.0,0.4,x,3.1,-2.3,i,x,x
COc1ccc(-c2ccc3c(c2)S(=O)(=O)c2cccc(C(=O)NCCOc4ccccc4Cl)c2C3=O)cc1OC,65.0*,x,x,29.0*,-17.0,i,14.4,15.9
CC(C)CC(=O)Nc1ncnc2c1C(=O)CC(C)(C)C2,3.2,-0.3,-10.4,-1.9,-3.4,i,x,x
N#Cc1ccc(-c2nc3ccc(Cl)cn3c2Cc2ccccc2C(F)(F)F)cc1,5.8,x,x,48.5*,2.3,i,54.8*,45.0*
N#CC1(Nc2cccc(Br)c2)C(=O)Nc2ccccc21 (stereo not given),-3.7,-1.3,5.2,-0.4,1.2,i,x,x
Cc1ccc(Cl)cc1N1CCN(C(=O)CN2C(=O)c3cccc4cccc2c34)CC1,2.3,-0.7,9.0,-39.6,4.5,i,x,x
CSc1nc2ccc(NS(=O)(=O)c3ccc(Br)s3)cc2s1,0.0,2.0,-0.2,-0.9,-2.2,i,x,x
CC1=NN(c2cc(Cl)c(S(=O)(=O)O)cc2Cl)C(=O)C1,0.7,x,x,2.5,-2.7,i,x,x
COCCNC(=O)/C(C#N)=C\c1ccc(CNS(=O)(=O)c2ccccc2)o1,0.0,-1.4,17.5,0.3,2.5,i,x,x
Cc1ccc(-c2nc3ncccn3c2NC2CCCCC2)o1,-2.4,5.3,9.2,63.1*,-3.3,i,54.0*,36.0
COCCNc1nc(NCCN2CCNC2=O)c2sccc2n1,-1.1,x,x,-0.1,5.7,i,x,x
COc1cccc(-c2nc(SC)nc3sc(C(=O)NC(C)(C)C)c(N)c23)c1,5.0,-1.4,x,37.4*,3.1,i,47.9*,37.2*
O=C(CC(NC(=O)c1ccccc1)c1ccccc1)Nc1cccc2ccccc12 (stereo not given),-1.3,2.0,28.9,-0.1,-0.6,i,x,x
CN1CCN(C2=Nc3c(Cl)cc(Cl)c4cccc2c34)CC1,12.7,-16.1,-14.2,82.2*,0.8,i,101.0*,56.7*
Cc1ccnc(NC(=O)CCC(=O)c2cc(C)sc2C)c1,15.8,16.9,x,38.2*,21.3,x,15.2,12.8
O=C(COC(=O)CCc1ccccc1)NCc1ccc2c(c1)OCO2,3.7,x,x,32.0*,1.4,i,-4.4,0.2
CCOC(=O)c1cc(C(=O)c2cc(F)ccc2O)coc1=N,-0.3,1.3,19.9,-34.6,2.0,i,x,x
N#CCSc1ccccc1NC(=O)COC(=O)CCNC(=O)c1ccc([N+](=O)[O-])cc1,7.1,x,x,32.1*,3.6,i,8.4,6.1
CC(Sc1n[nH]c(-c2ccccc2F)n1)C(=O)Nc1ccc(S(N)(=O)=O)cc1 (stereo not given),4.8,x,x,0.5,-2.2,i,x,x
Cc1ccc(-c2nc3ncccn3c2Nc2ccc3c(c2)OCCO3)o1,-1.9,-1.8,-11.8,53.1*,38.1*,i,18.8,13.8
O=C1c2cccc3cc([N+](=O)[O-])cc(c23)C(=O)N1c1ccccc1O,-0.7,2.1,33.1,39.8*,-3.7,i,17.5,10.3
CCc1cc2c(N=Nc3c(O)[nH]c4ccccc34)ncnc2s1,6.4,4.0,-8.3,58.7*,22.5,x,4.1,-15.0
SMILES,CSN inh,TPT1 inhibitor,UBC9 SUMO inh,SENP1 inh,HNF4A DNA FP,Rpn11 inh,SENP1 conf,SENP1 kinetic
COc1ccc(/C=N/Nc2ncnc3scc(-c4ccccc4)c23)cc1OC,2.7,-5.8,-5.6,0.8,3.1,i,x,x
COc1cccc(CNC(=O)C2CSC3(C)CCC(=O)N23)c1 (stereo not given),14.8,12.8,x,38.5*,19.5,i,-3.3,-0.3
COc1cc(Cn2c3ccc(NC(=O)CCc4ccccc4)cc3c(=O)n2C)ccc1F,5.7,x,x,32.9*,2.7,i,3.8,4.8
COc1ccc(-c2nn(-c3ccccc3)cc2/C=C2/SC(=S)N(CCC(=O)O)C2=O)cc1,17.1,8.1,-11.2,12.9,-2.9,i,x,x
CC(=O)c1ccccc1Oc1nc(CN2CCOCC2)nc2scc(-c3cccs3)c12,0.7,-0.4,2.2,44.1*,-4.2,i,52.4*,33.0*
CCOC(=O)c1c(/N=C/N(C)C)sc(C)c1C,4.1,-0.3,0.5,-1.6,0.7,i,x,x
COc1ccc2cc(C3=CC(=O)CC(C)(C)C3=O)ccc2c1,-7.2,x,x,32.1*,5.0,i,-0.9,5.0
CCN(CC)S(=O)(=O)c1ccc(N2CCOCC2)c(NC(=O)c2ccc(C#N)cc2)c1,1.0,2.4,23.2,35.9*,-4.3,i,0.3,8.8
CCN(CC)CCNc1ccc(CO)c2oc3cc(Cl)ccc3c(=O)c12,1.2,x,x,47.5*,2.0,i,55.4*,35.0*
O=C(NCCc1ccccc1)c1cc(S(=O)(=O)N2CCOCC2)ccc1F,3.3,4.4,22.1,0.2,1.1,i,x,x
CC(C)(C)C(=O)Nc1ccc(C(=O)COC(=O)C2CC2)cc1,-1.2,x,x,4.1,0.3,i,x,x
COc1cc2cc(C)c(SCC(=O)N3CCOCC3)nc2cc1OC,-2.9,12.6,18.9,32.5*,-2.5,i,20.6,16.2
Cc1cc(-c2ccccc2)nc(=O)[nH]1,-16.9,-0.9,-2.6,35.0*,-23.8,i,1.4,12.9
COc1ccc(/C=C/c2nc3ccccc3n2Cc2ccc(OC)c(OC)c2)cc1,-1.2,-2.3,-3.1,2.6,1.0,i,x,x
COc1cc(/C=C2\CCCc3c2nc2ccccc2c3C(=O)O)cc(Br)c1O,3.6,3.8,-0.2,56.0*,2.8,i,97.0*,66.9*
COc1ccccc1NC(=O)CON=C(N)CC(=O)NC1CCCCC1,-7.9,x,x,54.8*,-11.0,i,50.7*,45.8*
